In ChEMBL document CHEMBL3244084, “A study of the mechanism of halothane-induced liver necrosis. Role of covalent binding of halothane metabolites to liver proteins in the rat” (J Med Chem, 1977):
Active and inactive are the calls of the source. The rule behind the calls is not given here.

Columns and labels:
Rattus norvegicus [1] = assay: Drug uptake in Sprague-Dawley rat assessed as radioactivity in liver protein at 4.6 to 23 mmol/kg, ip measured up to 24 hrs by scintillation counting; type: ADME, organism-based; conditions: in vivo
In short: (§1)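 Male Sprague-Dawley rats, 100-120 g, fasted overnight. [1-14C]Halothane in olive oil (50 µCi/kg) given ip at 4.6, 11.5 or 23.0 mmol/kg. Rats killed at 0.5-24 h. Lipid fraction isolated from 1 g liver by the Folch method; DNA fraction by the Irving-Veazey method; proteins handled as for binding. Radioactivity counted by liquid scintillation. Means of six rats.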

Rattus norvegicus [2] = assay: Toxicity in phenobarbital pretreated Sprague-Dawley rat assessed as liver necrosis at 23 mmol/kg, ip measured after 24 hrs; type: organism-based; conditions: in vivo
Rattus norvegicus [3] = assay: Toxicity in Sprague-Dawley rat assessed as liver necrosis at 4.6 mmol/kg, ip measured after 0.5 to 24 hrs; type: organism-based; conditions: in vivo
In short: (§2)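 Normal or phenobarbital-pretreated male Sprague-Dawley rats dosed ip with [14C]halothane in olive oil; controls received the vehicle. Rats killed by cervical dislocation 0.5-24 h after dosing. Liver slices fixed in 10% buffered formalin (pH 7.0) and paraffin-embedded. 6-µm sections stained with H&E and read by light microscopy. Necrosis graded on a 0-4+ scale. Six rats per time point.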

Rattus norvegicus [4] = assay: Toxicity in phenobarbital pretreated Sprague-Dawley rat assessed as liver necrosis at 11.5 mmol/kg, ip measured after 24 hrs; type: organism-based; conditions: in vivo
Liver [5] = assay: Protein binding in Sprague-Dawley rat liver protein at 4.6 to 23 mmol/kg, ip measured per mg of protein up to 24 hrs by scintillation counting; type: ADME, organism-based; conditions: in vivo
In short: (§3)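 Male Sprague-Dawley rats, normal or phenobarbital-pretreated (80 mg/kg ip, 3 days), received ip [1-14C]halothane in olive oil (50 µCi/kg). Liver homogenized 1 g/3 ml water at 0 °C. Protein precipitate washed ten times with hot (60 °C) methanol-ether 3:1, then digested in 1 N NaOH and counted. Protein measured by Lowry against BSA. Result expressed as nmol halothane equivalents per mg protein. Blank from [14C]halothane added to control homogenate was subtracted. Six rats.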

Rattus norvegicus [6] = assay: Toxicity in phenobarbital pretreated Sprague-Dawley rat assessed as mortality at 11.5 mmol/kg, ip measured up to 24 hrs; type: organism-based; conditions: in vivo
In short: (§4)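 Male Sprague-Dawley rats, 100-120 g, fasted overnight before dosing and fed afterwards. Some received phenobarbital sodium 80 mg/kg ip in water for 3 days and were used on day 4. [1-14C]halothane in olive oil, 50 µCi/kg, was given ip. Mortality was recorded over the sacrifice schedule of 0.5-24 h, with six rats per time point. Vehicle controls received olive oil.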

Rattus norvegicus [7] = assay: Toxicity in Sprague-Dawley rat assessed as liver necrosis at 4.6 mmol/kg, ip measured after 0.5 to 24 hrs by histopathological/light microscopy analysis (reference value: 0%); type: organism-based; conditions: in vivo; in short: as §2
Rattus norvegicus [8] = assay: Toxicity in Sprague-Dawley rat assessed as serum glutamic pyruvic transaminase level in blood at 23 mmol/kg, ip measured after 0.5 to 24 hrs (reference value: 14 +/- 2 IU/L); type: organism-based; conditions: in vivo
Rattus norvegicus [9] = assay: Toxicity in phenobarbital pretreated Sprague-Dawley rat assessed as serum glutamic pyruvic transaminase level in blood at 4.6 mmol/kg, ip measured after 0.5 to 24 hrs (reference value: 15 +/- 2 IU/L); type: organism-based; conditions: in vivo
Rattus norvegicus [10] = assay: Toxicity in Sprague-Dawley rat assessed as serum glutamic pyruvic transaminase level in blood at 4.6 mmol/kg, ip measured after 0.5 to 24 hrs (reference value: 14 +/- 2 IU/L); type: organism-based; conditions: in vivo
Rattus norvegicus [11] = assay: Toxicity in Sprague-Dawley rat assessed as liver necrosis at 11.5 mmol/kg, ip measured after 0.5 to 24 hrs by histopathological/light microscopy analysis (reference value: 0%); type: organism-based; conditions: in vivo; in short: as §2
Rattus norvegicus [12] = assay: Drug uptake in Sprague-Dawley rat assessed as radioactivity in DNA fraction at 4.6 to 23 mmol/kg, ip measured up to 24 hrs by scintillation counting; type: ADME, organism-based; conditions: in vivo; in short: as §1
Rattus norvegicus [13] = assay: Toxicity in Sprague-Dawley rat assessed as serum glutamic pyruvic transaminase level in blood at 11.5 mmol/kg, ip measured after 0.5 to 24 hrs (reference value: 14 +/- 2 IU/L); type: organism-based; conditions: in vivo
Rattus norvegicus [14] = assay: Toxicity in phenobarbital pretreated Sprague-Dawley rat assessed as serum glutamic pyruvic transaminase level in blood at 11.5 mmol/kg, ip measured after 0.5 to 24 hrs (reference value: 15 +/- 2 IU/L); type: organism-based; conditions: in vivo
Liver [15] = assay: Protein binding in phenobarbital pretreated Sprague-Dawley rat liver protein at 4.6 to 23 mmol/kg, ip measured per mg of protein up to 24 hrs by scintillation counting; type: ADME, organism-based; conditions: in vivo; in short: as §3
Rattus norvegicus [16] = assay: Toxicity in Sprague-Dawley rat assessed as mortality at 23 mmol/kg, ip measured up to 24 hrs; type: organism-based; conditions: in vivo; in short: as §4
Rattus norvegicus [17] = assay: Toxicity in phenobarbital pretreated Sprague-Dawley rat assessed as multiple, discrete foci of liver parenchymal cell necrosis at 23 mmol/kg, ip measured after 0.5 to 24 hrs by histopathological/light microscopy analysis (reference value: 0%); type: organism-based; conditions: in vivo; in short: as §2
Rattus norvegicus [18] = assay: Toxicity in phenobarbital pretreated Sprague-Dawley rat assessed as liver necrosis at 4.6 mmol/kg, ip measured after 0.5 to 24 hrs by histopathological/light microscopy analysis (reference value: 0%); type: organism-based; conditions: in vivo; in short: as §2
Rattus norvegicus [19] = assay: Toxicity in Sprague-Dawley rat assessed as mortality at 4.6 mmol/kg, ip measured up to 24 hrs; type: organism-based; conditions: in vivo; in short: as §4
Rattus norvegicus [20] = assay: Toxicity in phenobarbital pretreated Sprague-Dawley rat assessed as mortality at 23 mmol/kg, ip measured up to 24 hrs; type: organism-based; conditions: in vivo; in short: as §4
Rattus norvegicus [21] = assay: Toxicity in Sprague-Dawley rat assessed as mortality at 11.5 mmol/kg, ip measured up to 24 hrs; type: organism-based; conditions: in vivo; in short: as §4
Rattus norvegicus [22] = assay: Toxicity in Sprague-Dawley rat assessed as liver necrosis at 23 mmol/kg, ip measured after 0.5 to 24 hrs by histopathological/light microscopy analysis (reference value: 0%); type: organism-based; conditions: in vivo; in short: as §2
Rattus norvegicus [23] = assay: Toxicity in phenobarbital pretreated Sprague-Dawley rat assessed as mortality at 4.6 mmol/kg, ip measured up to 24 hrs; type: organism-based; conditions: in vivo; in short: as §4
Rattus norvegicus [24] = assay: Drug uptake in Sprague-Dawley rat assessed as radioactivity in lipid fraction at 4.6 to 23 mmol/kg, ip measured at 6 to 8 hrs by scintillation counting; type: ADME, organism-based; conditions: in vivo; in short: as §1
Rattus norvegicus [25] = assay: Drug uptake in Sprague-Dawley rat assessed as radioactivity in lipid fraction at 4.6 to 23 mmol/kg, ip measured at 1 to 6 hrs by scintillation counting; type: ADME, organism-based; conditions: in vivo; in short: as §1
Rattus norvegicus [26] = assay: Toxicity in phenobarbital pretreated Sprague-Dawley rat assessed as liver necrosis at 4.6 mmol/kg, ip measured after 0.5 to 24 hrs; type: organism-based; conditions: in vivo; in short: as §2
Rattus norvegicus [27] = assay: Toxicity in phenobarbital pretreated Sprague-Dawley rat assessed as multiple, discrete foci of liver parenchymal cell necrosis at 11.5 mmol/kg, ip measured after 0.5 to 24 hrs by histopathological/light microscopy analysis (reference value: 0%); type: organism-based; conditions: in vivo; in short: as §2
Rattus norvegicus [28] = assay: Toxicity in Sprague-Dawley rat assessed as liver necrosis at 23 mmol/kg, ip measured after 4 to 24 hrs; type: organism-based; conditions: in vivo; in short: as §2
Rattus norvegicus [29] = assay: Toxicity in phenobarbital pretreated Sprague-Dawley rat assessed as serum glutamic pyruvic transaminase level in blood at 23 mmol/kg, ip measured after 0.5 to 24 hrs (reference value: 15 +/- 2 IU/L); type: organism-based; conditions: in vivo
Rattus norvegicus [30] = assay: Toxicity in Sprague-Dawley rat assessed as liver necrosis at 11.5 mmol/kg, ip measured after 4 to 24 hrs; type: organism-based; conditions: in vivo; in short: as §2
Rattus norvegicus [31] = assay: Anesthetic activity in Sprague-Dawley rat assessed as duration of anesthesia at 23 mmol/kg, ip; type: functional
In short: (§5)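 Male Sprague-Dawley rats, 100-120 g, fasted overnight before dosing, fed afterwards. Single ip dose of [1-14C]halothane in olive oil (diluted with unlabeled halothane; 50 µCi 14C/kg). Duration of anesthesia recorded in normal and phenobarbital-pretreated rats. Pretreatment was phenobarbital sodium 80 mg/kg ip in water for 3 days, with use on day 4. Six rats per group.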

Rattus norvegicus [32] = assay: Anesthetic activity in Sprague-Dawley rat assessed as duration of anesthesia at 11.5 mmol/kg, ip; type: functional; in short: as §5
Rattus norvegicus [33] = assay: Anesthetic activity in Sprague-Dawley rat assessed as duration of anesthesia at 4.6 mmol/kg, ip; type: functional, organism-based; conditions: tested as the 14C-labelled form; in short: as §5

## F[14C](F)(F)C(Cl)Br (stereo not drawn)
Rattus norvegicus [1]
  Drug uptake: Active
Rattus norvegicus [2]
  Activity: Toxic
Rattus norvegicus [3]
  Activity: Non-toxic
Rattus norvegicus [4]
  Activity: Toxic
Liver [5]
  PB: 0.8 nmol/mg
Rattus norvegicus [6]
  Activity: Non-toxic
Rattus norvegicus [7]
  Activity: 0%
Rattus norvegicus [8]
  Activity: 18 IU/L
Rattus norvegicus [9]
  Activity: 19 IU/L
Rattus norvegicus [10]
  Activity: 16 IU/L
Rattus norvegicus [11]
  Activity: 0%
Rattus norvegicus [12]
  Drug uptake: Not Active
Rattus norvegicus [13]
  Activity: 18 IU/L
Rattus norvegicus [14]
  Activity: 37 IU/L
Liver [15]
  PB: > 2 nmol/mg
Rattus norvegicus [16]
  Activity: Non-toxic
Rattus norvegicus [17]
  Activity: 6%
Rattus norvegicus [18]
  Activity: 0%
Rattus norvegicus [19]
  Activity: Non-toxic
Rattus norvegicus [20]
  Activity: Non-toxic
Rattus norvegicus [21]
  Activity: Non-toxic
Rattus norvegicus [22]
  Activity: 0%
Rattus norvegicus [23]
  Activity: Non-toxic
Rattus norvegicus [24]
  Drug uptake: Not Active
Rattus norvegicus [25]
  Drug uptake: Active
Rattus norvegicus [26]
  Activity: Non-toxic
Rattus norvegicus [27]
  Activity: < 6%
Rattus norvegicus [28]
  Activity: Non-toxic
Rattus norvegicus [29]
  Activity: 58 IU/L
Rattus norvegicus [30]
  Activity: Non-toxic
Rattus norvegicus [31]
  Time: 3.75 h
Rattus norvegicus [32]
  Time: 1.92 h

## FC(F)(F)C(Cl)Br (stereo not drawn)
Rattus norvegicus [33]
  Activity: inactive
